Experiments:
[1] = Drug uptake in human MDA-MB-231 cells assessed per million cells at 10 uM in presence of 1% FBS after 24 hrs incubation by HPLC-MS analysis; format: ADME, cell-based; settings: mda-mb-231, 24 h
How it was run: (§1)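 MDA-MB-231 cells grown in T-25 flasks in DMEM/10% FBS to ~70% confluency, then given fresh DMEM with the stated FBS plus inhibitor (0.02% DMSO final), 37 °C, 24 h. Cells washed with cold PBS ×3, extracted overnight at 4 °C with cold MeCN/MeOH 1:1, centrifuged, quantified by HPLC against calibration curves, corrected for dilution, cell number and solvent extraction efficiency; nmol per million cells; triplicate, mean ± SD.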

[2] = Drug uptake in human MDA-MB-231 cells assessed per million cells at 10 uM in presence of 5% FBS after 24 hrs incubation by HPLC-MS analysis; format: ADME, cell-based; settings: mda-mb-231, 24 h; how it was run: as §1
[3] = Drug uptake in human MDA-MB-231 cells assessed per million cells at 10 uM in presence of 10% FBS after 24 hrs incubation by HPLC-MS analysis; format: ADME, cell-based; settings: mda-mb-231, 24 h; how it was run: as §1
[4] = Drug accumulation in human MDA-MB-231 cells at 10 uM in presence of 10% FBS after 24 hrs incubation by HPLC-MS analysis; format: ADME, cell-based; settings: mda-mb-231, 24 h; how it was run: as §1
[5] = Drug uptake in human MDA-MB-231 cells assessed per million cells preincubated for 6 hrs followed by solvent addition measured after overnight incubation at 4 degC by HPLC-MS analysis; format: ADME, cell-based; settings: mda-mb-231, 6 h
[6] = Drug uptake in human MDA-MB-231 cells assessed per million cells preincubated for 6 hrs followed by trypsin-EDTA digestion for 2 mins measured after overnight incubation at 4 degC by HPLC-MS analysis; format: ADME, cell-based; settings: mda-mb-231, 2 min
How it was run: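 After 6 h inhibitor exposure at 37 °C, MDA-MB-231 cells washed three times with ice-cold PBS, detached with 0.25% trypsin/1 mM EDTA in PBS for 2 min at 37 °C, resuspended in cold DMEM, washed once in ice-cold PBS, extracted with cold MeCN/MeOH 1:1, HPLC quantified; triplicate, mean ± SD divided by extraction efficiency.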

[7] = Drug uptake in human MDA-MB-231 cells assessed as cell bound drug level per million cells at 2 uM in presence of 5% FBS after 6 hrs at 4 degC by HPLC-MS analysis; format: ADME, cell-based; settings: mda-mb-231, 6 h
How it was run: (§2)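 Confluent (~70%) MDA-MB-231 cells given inhibitor in 5 mL cold DMEM with 0.02% DMSO (10% FBS for BRD-targeting inhibitors, 5% FBS for β-catenin/BCL9 inhibitors), held at 4 °C for 6 h; then washed, extracted overnight at 4 °C in MeCN/MeOH 1:1, HPLC quantified; triplicate, mean ± SD divided by solvent extraction efficiency.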

[8] = Apparent permeability at 200 uM after 5 hrs by PAMPA; format: physicochemical
How it was run: (§3)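 Artificial membrane of 1% egg lecithin in n-dodecane on a filter plate; compound at 200 μM on donor side, 5 h at room temperature; compound quantified by HPLC/DAD; percent transport and apparent permeability calculated from previously published equations.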

[9] = Permeability assessed as drug transport at 200 uM after 5 hrs by PAMPA; format: physicochemical; how it was run: as §3
[10] = Solubility of the compound in DMEM medium up to 200 uM; format: physicochemical
[11] = Stability of the compound in DMEM medium assessed as parent compound remaining at 100 uM after 72 hrs in absence of 10% FBS by HPLC method
How it was run: (§4)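 Compound added at 100 μM final (0.02% v/v DMSO) to 5 mL DMEM with or without 10% FBS in T-25 flasks, no cells; incubated 37 °C in CO2 incubator for 3–72 h. Aliquots drawn at each time point and analysed by HPLC; parent remaining taken from chromatogram AUC relative to starting time point. Triplicate.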

[12] = Stability of the compound in DMEM medium assessed as parent compound remaining at 100 uM after 72 hrs in presence of 10% FBS by HPLC method
How it was run: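 Compound at 100 μM final (0.02% DMSO) in 5 mL DMEM with or without 10% FBS, cell-free in T-25 flasks, 37 °C in CO2 incubator for 3–72 h. Aliquots analysed by HPLC. Percent remaining derived from chromatogram AUC relative to starting time point. Triplicate.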

[13] = Retention time of the compound by HPLC/DAD analysis
How it was run: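 Agilent HPLC with DAD, detection at 254/355 nm or 235/355 nm. Kromasil C18 column (4.6 × 250 mm), 20 μL injection. Gradient from H2O (0.1% TFA) to 50:50 MeCN over 0–18 min, then to 100% MeCN by 20 min, held to 25 min, at 1.5 mL/min.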

[14] = Drug uptake in human MDA-MB-231 cells assessed as extracellular concentration at 0.065 umol in presence of 10% FBS after 24 hrs by HPLC-MS analysis; format: ADME, cell-based; settings: mda-mb-231, 24 h
How it was run: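 MDA-MB-231 cells incubated 24 h at 37 °C with inhibitor in 5 mL DMEM with the stated FBS. Media plus cold PBS washes pooled, dried; cells extracted with MeCN/MeOH 1:1; HPLC peak areas of both fractions compared by mass balance with the input moles added to medium.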

[15] = Drug uptake in human MDA-MB-231 cells assessed as intracellular concentration at 0.065 umol in presence of 10% FBS after 24 hrs by HPLC-MS analysis; format: ADME, cell-based; settings: mda-mb-231, 24 h; how it was run: as §1
[16] = Drug uptake in human MDA-MB-231 cells assessed as extracted concentration at 1 uM after 24 hrs by HPLC-MS analysis; format: ADME, cell-based; settings: mda-mb-231, 24 h
How it was run: (§5)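 MDA-MB-231 cells at ~70% confluency in T-25 flasks exposed to a range of inhibitor input concentrations in DMEM with FBS, 0.02% DMSO, 37 °C, 24 h; cold PBS washes, overnight MeCN/MeOH 1:1 extraction at 4 °C, HPLC quantification against calibration curves with extraction-efficiency correction.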

[17] = Drug uptake in human MDA-MB-231 cells assessed as extracted concentration at 10 uM after 24 hrs by HPLC-MS analysis; format: ADME, cell-based; settings: mda-mb-231, 24 h; how it was run: as §5
[18] = Drug uptake in human MDA-MB-231 cells assessed as extracted concentration at 100 uM after 24 hrs by HPLC-MS analysis; format: ADME, cell-based; settings: mda-mb-231, 24 h; how it was run: as §5
[19] = Drug uptake in human MDA-MB-231 cells assessed per million cells at 10 uM in presence of 5% FBS after 6 hrs at 4 degC by HPLC-MS analysis; format: ADME, cell-based; settings: mda-mb-231, 6 h; how it was run: as §2
[20] = Drug uptake in human MDA-MB-231 cells after 6 hrs in presence of 10% FBS by HPLC-MS analysis; format: ADME, cell-based; settings: mda-mb-231, 6 h
How it was run: (§6)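 MDA-MB-231 cells at ~70% confluency in T-25 flasks, incubated 6 h at 37 °C with inhibitor in DMEM containing the stated FBS (0.02% DMSO). Parallel 6 h incubation at 4 °C in cold DMEM used to measure nonspecific cell-bound amount. Accurate intracellular moles = 37 °C value minus 4 °C value. Extraction with MeCN/MeOH 1:1, HPLC quantification, corrected for extraction efficiency. Triplicate.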

[21] = Stability in human MDA-MB-231 cells at 10 uM after 72 hrs by HPLC-MS analysis; format: ADME, cell-based; settings: mda-mb-231, 72 h
How it was run: (§7)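 Time course: inhibitor added to ~70%-confluent MDA-MB-231 cells in T-25 flasks, in 5 mL DMEM plus FBS (0.02% DMSO), incubated at 37 °C for 3–72 h. At each time point cells washed with cold PBS and extracted with cold MeCN/MeOH 1:1 overnight at 4 °C. Intracellular moles per million cells determined by HPLC calibration.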

[22] = Stability of the compound in DMEM medium assessed as parent compound remaining at 100 uM after 24 hrs in presence of 10% FBS by HPLC method; how it was run: as §4
MDA-MB-231 = assay: Antiproliferative activity against human MDA-MB-231 cells after 72 hrs by MTS assay; format: functional, cell-based; settings: MDA-MB-231, 72 h
[23] = Drug uptake in human MDA-MB-231 cells assessed per million cells at 2 uM in presence of 1% FBS after 24 hrs incubation by HPLC-MS analysis; format: ADME, cell-based; settings: mda-mb-231, 24 h; how it was run: as §1
[24] = Drug uptake in human MDA-MB-231 cells assessed per million cells at 2 uM in presence of 5% FBS after 24 hrs incubation by HPLC-MS analysis; format: ADME, cell-based; settings: mda-mb-231, 24 h; how it was run: as §1
[25] = Drug accumulation in human MDA-MB-231 cells at 2 uM in presence of 5% FBS after 24 hrs incubation by HPLC-MS analysis; format: ADME, cell-based; settings: mda-mb-231, 24 h; how it was run: as §1
[26] = Drug uptake in human MDA-MB-231 cells assessed as intracellular concentration at 0.0103 umol in presence of 5% FBS after 24 hrs by HPLC-MS analysis; format: ADME, cell-based; settings: mda-mb-231, 24 h; how it was run: as §1
[27] = Drug uptake in human MDA-MB-231 cells assessed as extracted concentration at 2 uM after 24 hrs by HPLC-MS analysis; format: ADME, cell-based; settings: mda-mb-231, 24 h; how it was run: as §5
[28] = Drug uptake in human MDA-MB-231 cells assessed as extracted concentration at 20 uM after 24 hrs by HPLC-MS analysis; format: ADME, cell-based; settings: mda-mb-231, 24 h; how it was run: as §5
[29] = Drug uptake in human MDA-MB-231 cells assessed as extracted concentration at 0.2 uM after 24 hrs by HPLC-MS analysis; format: ADME, cell-based; settings: mda-mb-231, 24 h; how it was run: as §5
[30] = Drug uptake in human MDA-MB-231 cells assessed as non specific binding with culture plate at 2 uM in presence of 5% FBS after 6 hrs at 4 degC by HPLC-MS analysis; format: ADME, cell-based; settings: mda-mb-231, 6 h
[31] = Drug uptake in human MDA-MB-231 cells after 6 hrs in presence of 5% FBS by HPLC-MS analysis; format: ADME, cell-based; settings: mda-mb-231, 6 h; how it was run: as §6
[32] = Stability in human MDA-MB-231 cells at 2 uM after 72 hrs by HPLC-MS analysis; format: ADME, cell-based; settings: mda-mb-231, 72 h; how it was run: as §7

CC(=O)c1cc(-c2cc(C(=O)NC3CC3)ccc2C)c2ncccn12
Drug uptake [1]: 0.069 nmol
Drug uptake [2]: 0.074 nmol
Drug uptake [3]: 0.12 nmol
Drug uptake [4]: 2%
Drug uptake [5]: 0.11 nmol
Drug uptake [6]: 0.038 nmol
Drug uptake [7]: 0.085 nmol
Papp at 5 h, 200 µM [8]: 14.3 ×10⁻⁶ cm/s
Drug transport [9]: 32.3%
solubility [10]: Soluble
Stability [11]: 94%
Stability [12]: Unstable
Retention time [13]: 16.4 min
Drug uptake [14]: 0.059 µmol
Drug uptake [15]: 0.0012 µmol
Drug uptake [16]: 0.035 µM
Drug uptake [17]: 0.1 µM
Drug uptake [18]: 0.665 µM
Drug uptake [19]: 0.025 nmol
Drug uptake [20]: Dose-dependent effect
Stability [21]: Stable
Stability [22]: 94%

Cl.Cl.O=C(Nc1ccc(O[C@H]2CCNC2)c(-c2ccc(F)cc2)c1)c1ccc(O[C@H]2CCNC2)c(-c2ccc(F)c(F)c2)c1
IC50 (MDA-MB-231): 2300 nM
Drug uptake [23]: 6.1 nmol
Drug uptake [24]: 6.5 nmol
Drug uptake [25]: 98%
Drug uptake [5]: 6.7 nmol
Drug uptake [6]: 5.5 nmol
Drug uptake [7]: 1 nmol
Papp at 5 h, 200 µM [8]: 0.13 ×10⁻⁶ cm/s
Drug transport [9]: 0.2%
solubility [10]: Soluble
Stability [11]: 47%
Stability [12]: 70%
Retention time [13]: 15.8 min
Drug uptake [26]: 0.0101 µmol
Drug uptake [27]: 0.076 µM
Drug uptake [28]: 0.128 µM
Drug uptake [29]: 0.022 µM
Drug uptake [30]: 4%
Drug uptake [31]: Dose-dependent effect
Stability [32]: Stable
